# According to PubChem BioAssay AID522 (The Scripps Research Institute Molecular Screening Center, 2006):
# Hit rate of the full screen: of about 65,000 compounds, about 1,200 (1.8%) were called active. This excerpt belongs to a sample that is enriched for actives. Unmarked numbers belong to inactive results.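 How the source made its calls: active means activation above the mean activation of all tested compounds plus 3 SD (cut at about 50% in these data); inactive means the rest.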
# Target: Steroidogenic factor 1 (Homo sapiens) (UniProt Q13285)
# Sequence (Q13285 whole entry, looked up, the tested form may be a part): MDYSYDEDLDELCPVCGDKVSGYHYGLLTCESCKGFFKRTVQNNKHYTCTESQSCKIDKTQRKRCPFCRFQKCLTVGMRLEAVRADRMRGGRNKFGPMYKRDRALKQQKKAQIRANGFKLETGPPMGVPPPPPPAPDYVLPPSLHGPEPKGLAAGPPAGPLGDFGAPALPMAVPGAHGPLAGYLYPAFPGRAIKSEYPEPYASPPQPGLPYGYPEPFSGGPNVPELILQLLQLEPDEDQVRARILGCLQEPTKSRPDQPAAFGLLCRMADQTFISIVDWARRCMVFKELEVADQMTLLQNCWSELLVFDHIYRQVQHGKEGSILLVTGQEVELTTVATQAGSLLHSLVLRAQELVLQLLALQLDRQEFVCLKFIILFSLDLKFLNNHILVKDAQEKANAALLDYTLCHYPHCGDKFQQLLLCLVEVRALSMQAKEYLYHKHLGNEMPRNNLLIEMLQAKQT
# Experiment: SF-1 ligand-binding domain transactivation enhancers – cell-based, CHO-K1, Gal4-SF-1 LBD, luciferase luminescence, primary screen (AID 522)
# Settings: CHO-K1 Gal4-SF-1 LBD luciferase reporter; at 10 µM; hits give high values; % increase over DMSO SF-1-specific signal
# Procedure, shortened: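 Compound – one dose, 10 µM compound, 1% DMSO · Test system – transient Gal4-SF-1 LBD reporter, CHO-K1 · Input – 4,000 cells in each well · Read-out basis – percent activation relative to DMSO median and mock-transfected background · Replicates – single measurement per compound · Technique – steady-glow luciferase luminescence, read after 15 min reagent incubation · Timing – 20 h compound treatment, 37 °C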
row,Structure (SMILES),activation
1,Cc1ccc(-n2nc3cc(Cl)c(NC(=O)c4ccco4)cc3n2)cc1,70.4% (active)
2,c1c2c(cc3sc(N4CCCCC4)nc13)OCCO2,-71.4%
3,O=C(CCc1ccccc1)Nc1cccc(-c2nnc(-c3ccco3)o2)c1,27.9%
4,COc1ccccc1Nc1ncnc2c1oc1ccccc12,91.8% (active)
5,O=C(Nc1ccc(NC(=O)c2cccs2)cn1)c1ccco1,73.3% (active)
6,COc1ccc(C2C(C(=O)Nc3ccccc3OC)=C(C)Nc3nnnn32)c(OC)c1 (centres undefined),-6.7%
7,COc1ccccc1N=C1SC(C)CN1C(=O)C1CCC1 (centres undefined),1.8%
8,Cc1cccc(N2CCN(Cc3c(C)n(C)n(-c4ccccc4)c3=O)CC2)c1C,15.3%
9,CCc1ccccc1NC1c2ccccc2C(=O)N1c1cccnc1 (centres undefined),-5.1%
10,CN(C(=O)c1ccccn1)c1nnc(-c2ccccn2)s1,56.6% (active)
11,CCOC(=O)C1CCN(Cc2coc3ccc(Cl)cc3c2=O)CC1,-25.8%
12,CC(=O)Oc1ccc(C)cc1N1C(=O)c2ccc(C(=O)O)cc2C1=O,-0.3%
13,COc1ccc2c(c1)CCc1c(C(=O)N3CCc4ccccc4C3)noc1-2,2.4%
14,Cn1c(/C(C#N)=C2/CCCCCN2)nc2ccccc21,9.6%
15,Cc1cc(C(=O)NCCCc2ccccc2)no1,16.8%
16,Cc1cccc(-c2noc(-c3ccc(F)cc3)n2)c1,77.6% (active)
17,COc1ccc(N=Cc2c(O)[nH]c3ccccc23)cc1OC,60.4% (active)
18,CCOc1ccc2nc(NCCNS(=O)(=O)c3ccccc3)c(C#N)cc2c1,9.2%
19,CC(C)(C)NC(=O)c1cc(NC(=O)c2ccco2)cc(NC(=O)c2ccco2)c1,22%
20,Cc1nnc(NC(=O)CCC(=O)N2CCC(C)CC2)s1,0.2%
21,OC(COc1ccc2ccccc2c1)CN1CCOCC1 (centres undefined),39.4%
22,COCCCNC(=O)Cn1cc(C(=O)C2CC2)c2ccccc21,1.7%
23,Cc1cc(NC(=O)c2cc(-c3cccs3)on2)nn1Cc1ccc(Cl)cc1,-2.6%
24,CCOc1ccc(-c2nnc(-c3ccco3)o2)cc1,-48%
25,Cc1c(C(=O)CN2CCOCC2)[nH]c2ccccc12,8.5%
26,O=C(Cn1cnc2c(cnn2-c2ccccc2)c1=O)NCc1ccccc1,70.3% (active)
27,COc1ccc(NC(=O)C2CCCN(S(=O)(=O)c3cccc4cccnc34)C2)cc1 (centres undefined),5.1%
28,O=C(c1cc(-c2ccccc2O)on1)N1CCCC1,20.3%
29,Cc1ccc(C(c2nnnn2CS(=O)(=O)c2ccc(C)cc2)N2CCC(C(N)=O)CC2)cc1 (centres undefined),-4.8%
